Assay results: paper PMC3399519 (European Journal of Medicinal Chemistry, 2011)
Entries after “also recorded” stand apart in the source; their conditions may differ. Read-outs that look alike come from different tables or passages of the source.

How the values were obtained:
Tip60 [1] = target: T1, Tip60 (Homo sapiens, UniProt Q92993); test: Radioisotope-labeled histone acetyltransferase assay, Tip60; format: biochemical; details: for Tip60 inhibition (in words): 200 µM compound; for selectivity for Tip60 in comparison with PCAF and p300: recombinant enzyme inhibition assays
T1 sequence (Q92993 whole entry): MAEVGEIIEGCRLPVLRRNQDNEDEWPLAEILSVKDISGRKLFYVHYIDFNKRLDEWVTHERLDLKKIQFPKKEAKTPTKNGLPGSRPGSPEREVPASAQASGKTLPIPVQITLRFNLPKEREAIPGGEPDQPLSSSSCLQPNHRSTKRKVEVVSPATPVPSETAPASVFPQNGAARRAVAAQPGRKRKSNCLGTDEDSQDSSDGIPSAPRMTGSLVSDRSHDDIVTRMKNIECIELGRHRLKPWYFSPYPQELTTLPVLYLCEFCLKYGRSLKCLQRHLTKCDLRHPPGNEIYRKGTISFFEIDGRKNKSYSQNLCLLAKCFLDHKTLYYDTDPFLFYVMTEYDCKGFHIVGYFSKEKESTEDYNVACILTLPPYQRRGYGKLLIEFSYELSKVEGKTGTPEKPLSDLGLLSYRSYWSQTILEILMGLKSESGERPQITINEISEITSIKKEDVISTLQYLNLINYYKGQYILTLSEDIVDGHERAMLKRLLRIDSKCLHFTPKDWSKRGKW

[2] = test system: HAT activity in HeLa nuclear extracts (histone H4 acetylation); test: ELISA acetyltransferase assay with HeLa nuclear extracts, histone H4 peptide; format: biochemical; details: for inhibition of HAT activity in HeLa nuclear extracts (in words): histone H4 acetylation; for inhibition of cellular HAT activity (HeLa nuclear extracts): 200 µM compound, histone H4
How it was run: (§1)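 HeLa nuclear extract (2.5 µg/mL final protein) acetylates biotinylated histone H3 (aa 1–21) or H4 (aa 2–24) peptide immobilised via streptavidin. Reaction runs 15 min, read by anti-acetyl-lysine ELISA. H3 tested at 50 µM against H4. Triplicates, scaled to no-inhibitor and no-enzyme controls.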

[3] = test system: HAT activity in HeLa nuclear extracts (histone H3 acetylation); format: biochemical; details: 50 µM compound
How it was run: as §1

[4] = target: human recombinant PCAF HAT domain (Homo sapiens, UniProt Q92831); test: Radioisotope-labeled histone acetyltransferase assay, PCAF; format: biochemical; details: 200 µM compound
human recombinant PCAF HAT domain, sequence (Q92831 493-658): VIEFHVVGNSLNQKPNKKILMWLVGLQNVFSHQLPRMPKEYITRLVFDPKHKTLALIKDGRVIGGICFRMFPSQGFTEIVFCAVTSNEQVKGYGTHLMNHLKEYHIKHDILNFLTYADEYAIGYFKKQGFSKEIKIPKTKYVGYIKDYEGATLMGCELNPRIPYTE

HEP G2 cells = HEP G2 cells ref 12; cited from earlier work
[5] = target: T2, human recombinant p300 HAT domain (Homo sapiens, UniProt Q09472); test: Radioisotope-labeled histone acetyltransferase assay, p300; format: biochemical; details: 200 µM compound
T2 sequence (Q09472 1287-1663 limits assumed): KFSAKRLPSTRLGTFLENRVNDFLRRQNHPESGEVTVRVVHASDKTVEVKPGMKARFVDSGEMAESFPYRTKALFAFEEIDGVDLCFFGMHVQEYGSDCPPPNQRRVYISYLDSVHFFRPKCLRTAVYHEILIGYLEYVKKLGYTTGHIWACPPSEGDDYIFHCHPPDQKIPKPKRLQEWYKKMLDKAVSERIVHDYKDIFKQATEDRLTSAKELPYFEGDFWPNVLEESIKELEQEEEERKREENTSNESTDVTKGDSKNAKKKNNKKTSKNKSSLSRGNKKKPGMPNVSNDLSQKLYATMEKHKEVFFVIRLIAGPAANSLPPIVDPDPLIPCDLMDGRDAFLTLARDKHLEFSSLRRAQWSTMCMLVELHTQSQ

[6] = test system: HAT activity of nuclear extracts of brain tissue samples; format: biochemical, rats; details: 30 µM inhibitor, histone H3 as acetyl acceptor
How it was run: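 Nuclear extracts come from tissue of different brain regions, at 40 µg/mL protein, standardised by protein content. Biotinylated histone H3 peptide (aa 1–21) is streptavidin-immobilised as acceptor. Buffer: 50 mM HEPES pH 7.4 with Triton X-100, EDTA, BSA and DTT. Inhibitor at 30 µM, 15 min reaction, anti-acetyl-lysine ELISA. Triplicates for each of two animals, blanks subtracted.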

Tip60 [7] = target: T1, Tip60; test: Steady-state kinetic characterization of Tip60 inhibition; format: biochemical
PCAF [8] = details: read-out: IC50 PCAF; estimated by Kundu et al. ref 7; cited from earlier work
p300 [9] = details: read-out: IC50 p300; Souto et al. ref 11; cited from earlier work
p300 [10] = details: read-out: IC50 p300; estimated by Kundu et al. ref 7; cited from earlier work
PCAF [11] = details: read-out: IC50 PCAF; previous characterization with a different assay ref 12; cited from earlier work

Compound	Tip60 inhibition (in words) (Tip60 [1])	inhibition of cellular HAT activity (HeLa nuclear extracts) [2] [%]	also measured
COCCOc1ccc(CCc2cccc(O)c2C(=O)O)cc1 [6b]	very weakly inhibit; also recorded: very poor inhibitors	–	inhibition of HAT activity in HeLa nuclear extracts (in words) [2]: strongly reduced HAT inhibitory potency; also recorded: poor inhibition
CCCCCCCCCCc1cc(O)cc(O)c1C(=O)O [compound 19]	also inhibited the Tip60 HAT activity	> 50	selectivity for Tip60 in comparison with PCAF and p300 (Tip60 [1]): selective for Tip60
CCCCCCCCCCCCCCCc1cc(O)cc(O)c1C(=O)O [compound 18]	also inhibited the Tip60 HAT activity	> 50	selectivity for Tip60 in comparison with PCAF and p300 (Tip60 [1]): selective for Tip60
CCCCCCCCCCCCCCCc1ccccc1C(=O)O [compound 12]	also inhibited the Tip60 HAT activity	> 50	–
CCCCCOc1ccc(/C=C\c2cccc(O)c2C(=O)O)cc1 [compound 21]	also inhibited the Tip60 HAT activity	> 50	selectivity for Tip60 in comparison with PCAF and p300 (Tip60 [1]): selective for Tip60; inhibitory potency on histone H3 acetylation compared to histone H4 acetylation [3]: opposite; inhibition of HAT activity in HeLa nuclear extracts (in words) [2]: high inhibitory activity; effect on PCAF activity (in words) [4]: enhance the PCAF activity significantly; inhibition of histone acetylation in HEP G2 cells compared to 16 (AA) (HEP G2 cells): more potent inhibitor of histone acetylation than 16 (AA)
CCCCCCCCCCCCCCOc1ccc(CCc2cccc(O)c2C(=O)O)cc1 [compound 25]	only modest inhibitory activity; also recorded: also inhibited the Tip60 HAT activity	> 50	inhibitory potency on histone H3 acetylation compared to histone H4 acetylation [3]: opposite
CCCCCCCc1ccc(CCc2cc(O)cc(O)c2C(=O)O)cc1 [compound 15]	–	–	potency on HeLa nuclear extracts compared to recombinant Tip60 [2]: more potent on HeLa nuclear extracts than for the recombinant Tip60
CCCCCCCCCCCCCCCc1cccc(O)c1C(=O)O [16 (AA), 6-pentadecylsalicylic acid, reference compound]	almost completely; also recorded: also inhibited the Tip60 HAT activity	> 50	inhibition at 200 µM (Tip60 [1]; read-out: inhibition of Tip60 activity): > 76%; inhibitory potency on histone H3 acetylation compared to histone H4 acetylation [3]: almost equal potency for both histones; IC50 (PCAF [8]): 5 µM; IC50 (p300 [9]): 50 to 100 µM; IC50 (p300 [10]): 8.5 µM; IC50 (PCAF [11]): ~1 mM
CCCCCCCCCCc1cccc(O)c1C(=O)O [compound 17]	also inhibited the Tip60 HAT activity	> 50	inhibitory potency on histone H3 acetylation compared to histone H4 acetylation [3]: almost equal potency for both histones
CCCCCc1cccc(O)c1C(=O)O [6h]	very poor inhibitors	–	inhibition of HAT activity in HeLa nuclear extracts (in words) [2]: strongly reduced HAT inhibitory potency; also recorded: poor inhibition
CCCCCCCCCCCCCC#Cc1ccccc1C(=O)OC [compound 11]	also inhibited the Tip60 HAT activity	> 50	–

Second part, led by results:

Tip60 inhibition (in words) (Tip60 [1])	inhibition of cellular HAT activity (HeLa nuclear extracts) [2] [%]	Compound	also measured
also inhibited the Tip60 HAT activity	> 50	CCCCCOc1ccc(CCc2cccc(O)c2C(=O)O)cc1C(C)=O [6c]	–
also inhibited the Tip60 HAT activity	> 50	CC(C)CCCC(C)CCOc1ccc(CCc2cccc(O)c2C(=O)O)cc1 (stereo not shown) [6a]	–
also inhibited the Tip60 HAT activity	> 50	CCCCCCCOc1ccc(CCc2cccc(O)c2C(=O)O)cc1C(C)=O [6f]	–
also inhibited the Tip60 HAT activity	> 50	CCCCCCCc1ccc(CCc2cccc(O)c2C(=O)O)cc1 [compound 20]	inhibition at 200 µM (Tip60 [1]; read-out: inhibition of Tip60 activity, 200 µM compound, 100 nM Tip60, 10 µM Ac-CoA, 100 µM H4-20): > 76%; effect on p300 activity (in words) [5]: no inhibitory impact; also recorded: no observable inhibitory effect; inhibition of HAT activity of nuclear extracts of different brain regions [6]: equal potency to AA; inhibition pattern with respect to Ac-CoA (Tip60 [7]): essentially competitive with respect to Ac-CoA; effect on PCAF activity (in words) [4]: no inhibitory impact; also recorded: no observable inhibitory effect
also inhibited the Tip60 HAT activity	> 50	CCCCCOc1ccc(CCc2cccc(O)c2C(=O)O)cc1 [compound 24]	inhibitory potency on histone H3 acetylation compared to histone H4 acetylation [3]: opposite; effect on PCAF activity (in words) [4]: enhance the PCAF activity significantly
very weakly inhibit	–	CCCCCOc1ccc(CCc2cccc(O)c2C(=O)O)cc1C(C)O (stereo not shown) [6d]	potency on HeLa nuclear extracts compared to recombinant Tip60 [2]: more potent on HeLa nuclear extracts than for the recombinant Tip60
